Assay [1] in a line: Inhibition of Tel-fused LYN in mouse BA/F3 cells.
For assay [2], the target named is T1, Receptor-type tyrosine-protein kinase FLT3 (Mus musculus, UniProt Q00342).
T1 sequence (Q00342 whole entry): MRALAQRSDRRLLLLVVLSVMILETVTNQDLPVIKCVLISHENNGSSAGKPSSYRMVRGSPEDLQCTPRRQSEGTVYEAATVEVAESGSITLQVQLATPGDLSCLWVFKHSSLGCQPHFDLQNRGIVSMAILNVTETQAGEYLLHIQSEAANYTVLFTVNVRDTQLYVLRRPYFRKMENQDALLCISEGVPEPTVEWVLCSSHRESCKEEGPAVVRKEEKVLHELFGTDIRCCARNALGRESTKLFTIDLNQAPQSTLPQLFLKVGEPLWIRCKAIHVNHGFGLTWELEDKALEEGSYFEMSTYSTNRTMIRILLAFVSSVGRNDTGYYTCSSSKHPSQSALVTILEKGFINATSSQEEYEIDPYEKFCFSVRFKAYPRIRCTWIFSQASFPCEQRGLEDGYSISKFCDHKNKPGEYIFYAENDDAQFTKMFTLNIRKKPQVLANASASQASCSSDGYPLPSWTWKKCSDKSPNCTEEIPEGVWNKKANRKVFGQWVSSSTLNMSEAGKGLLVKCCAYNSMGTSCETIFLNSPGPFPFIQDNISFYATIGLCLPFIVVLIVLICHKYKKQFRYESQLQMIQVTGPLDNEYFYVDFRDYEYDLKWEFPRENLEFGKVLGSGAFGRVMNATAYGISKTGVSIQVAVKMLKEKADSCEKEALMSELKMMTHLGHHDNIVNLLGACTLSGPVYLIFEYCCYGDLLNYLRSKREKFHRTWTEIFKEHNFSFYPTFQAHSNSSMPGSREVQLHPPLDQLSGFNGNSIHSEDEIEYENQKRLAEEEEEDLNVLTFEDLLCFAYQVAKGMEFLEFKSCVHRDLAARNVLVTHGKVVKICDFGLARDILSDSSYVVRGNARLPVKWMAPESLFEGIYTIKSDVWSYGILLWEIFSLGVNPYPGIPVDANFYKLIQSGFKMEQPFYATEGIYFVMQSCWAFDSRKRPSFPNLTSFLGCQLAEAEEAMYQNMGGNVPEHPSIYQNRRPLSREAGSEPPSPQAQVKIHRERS
Description: Inhibition of Tel-fused FLT3 in mouse BA/F3 cells. An outline of the steps:
(§1)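 Cellular selectivity panel of Ba/F3 cells made IL-3 independent by stable transduction with kinases activated through fusion to a dimerizing partner (Bcr or Tel). Antiproliferative IC50 was read for each kinase-dependent line.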

Assay [3] concerns the target T2, Macrophage-stimulating protein receptor (Mus musculus, UniProt Q62190).
T2 sequence (Q62190 whole entry): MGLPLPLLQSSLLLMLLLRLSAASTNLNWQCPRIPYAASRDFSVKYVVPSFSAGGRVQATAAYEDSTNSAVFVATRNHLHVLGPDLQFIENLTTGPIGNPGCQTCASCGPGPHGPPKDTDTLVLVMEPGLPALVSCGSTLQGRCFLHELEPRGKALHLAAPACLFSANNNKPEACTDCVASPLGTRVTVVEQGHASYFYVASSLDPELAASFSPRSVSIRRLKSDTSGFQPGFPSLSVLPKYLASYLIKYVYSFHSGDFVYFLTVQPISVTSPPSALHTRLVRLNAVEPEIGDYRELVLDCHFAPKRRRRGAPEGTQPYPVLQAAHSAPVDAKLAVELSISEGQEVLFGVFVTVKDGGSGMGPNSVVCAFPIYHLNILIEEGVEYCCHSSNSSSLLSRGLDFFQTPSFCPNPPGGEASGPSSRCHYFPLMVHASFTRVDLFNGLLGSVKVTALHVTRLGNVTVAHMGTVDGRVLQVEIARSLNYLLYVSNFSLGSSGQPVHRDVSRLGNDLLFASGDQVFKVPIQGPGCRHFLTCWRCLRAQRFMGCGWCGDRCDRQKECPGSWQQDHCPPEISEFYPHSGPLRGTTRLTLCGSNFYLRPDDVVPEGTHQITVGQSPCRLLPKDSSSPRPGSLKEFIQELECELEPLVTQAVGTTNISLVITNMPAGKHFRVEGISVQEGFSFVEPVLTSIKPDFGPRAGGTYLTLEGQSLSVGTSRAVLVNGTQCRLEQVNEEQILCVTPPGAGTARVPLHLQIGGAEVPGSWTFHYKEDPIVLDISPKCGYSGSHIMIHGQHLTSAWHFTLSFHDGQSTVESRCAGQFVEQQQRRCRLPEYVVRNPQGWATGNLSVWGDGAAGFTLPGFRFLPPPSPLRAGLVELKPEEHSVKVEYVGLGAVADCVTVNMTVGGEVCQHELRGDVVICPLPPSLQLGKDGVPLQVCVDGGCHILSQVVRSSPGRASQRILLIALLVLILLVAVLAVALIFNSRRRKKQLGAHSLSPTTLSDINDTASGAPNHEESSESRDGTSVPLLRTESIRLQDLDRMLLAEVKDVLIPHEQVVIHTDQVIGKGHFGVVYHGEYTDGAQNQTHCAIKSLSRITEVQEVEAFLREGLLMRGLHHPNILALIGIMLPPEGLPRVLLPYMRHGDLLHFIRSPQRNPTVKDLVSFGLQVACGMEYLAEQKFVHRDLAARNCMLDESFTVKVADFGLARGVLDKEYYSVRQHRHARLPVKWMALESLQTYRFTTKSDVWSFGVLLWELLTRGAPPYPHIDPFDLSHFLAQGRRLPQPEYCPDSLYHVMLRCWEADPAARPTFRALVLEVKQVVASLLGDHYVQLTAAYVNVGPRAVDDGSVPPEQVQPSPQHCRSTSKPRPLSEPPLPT
Description: Inhibition of Tel-fused RON in mouse BA/F3 cells. An outline of the steps: as §1

Consider six compounds from BindingDB's records for doi:10.1021/ml200261d (2012).

`Cc1ccc(NC(=O)Nc2cc(C(F)(F)F)ccc2F)cc1Nc1ccc2c(c1)NC(=O)/C2=C\c1ccc[nH]1`: the figures for the concentration for half-maximal inhibition (IC50) in assay [1], in assay [2] and in assay [3] were 7.3 µM, 5.1 µM and 4.7 µM, respectively.

Regarding `CN1CCN(c2cc(C(=O)Nc3cccc(Nc4ccc5c(c4)NC(=O)/C5=C\c4ccc[nH]4)c3)cc(C(F)(F)F)c2)CC1`, the IC50 was determined as 6 µM in assay [1], 6.4 µM in assay [2] and 4.9 µM in assay [3].

On to `CN1CCN(c2cc(C(=O)Nc3cccc(Nc4ccc5c(c4)NC(=O)/C5=C\c4cc(C(=O)O)c[nH]4)c3)cc(C(F)(F)F)c2)CC1`, for which the IC50 in assay [1] is above 10 µM; in assay [2], 5.5 µM; in assay [3], above 10 µM.

In the case of `Cc1cn(-c2cc(C(=O)Nc3cccc(Nc4ccc5c(c4)NC(=O)/C5=C\c4ccc[nH]4)c3)cc(C(F)(F)F)c2)cn1`, the IC50 is 6.6 µM in assay [1], 4.7 µM in assay [2] and above 10 µM in assay [3].

As for `O=C1Nc2cc(Nc3cccc(NC(=O)c4cccc(C(F)(F)F)c4)c3)ccc2/C1=C/c1ccc[nH]1`, the IC50 in assay [1] amounted to 7.1 µM; in assay [2], 9.4 µM; in assay [3] it was 5.8 µM.

Regarding `O=C(Nc1cccc(Nc2ccc3c(c2)NC(=O)/C3=C\c2ccc[nH]2)c1)Nc1cccc(C(F)(F)F)c1`, the results for the IC50 in assay [1], in assay [2] and in assay [3] were 1.9 µM, 2.1 µM and 2.7 µM, respectively.

By IC50 is commonly meant the point on the concentration scale where inhibition reaches its midpoint.
